Source: ChEMBL document CHEMBL1124366, “Synthesis and biological properties of N63-carboxamides of teicoplanin antibiotics. Structure-activity relationships” (J Med Chem, 1989)
≈ marks a conversion by molar mass, not a printed value.

Legend:
Streptococcus pyogenes [1] = test: Subcutaneously administration into mice infected with Streptococcus pyogenes C 203; type: functional; conditions: sc
Summary of the method: (§1)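 Mice (five per treatment group, five groups) infected intraperitoneally with about 10⁵ cells of Strep. pyogenes C 203, about 100× the LD50. ED50 (mg/kg) was calculated from the percentage of mice surviving at each dose on day 7.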

[2] = test system: Staphylococcus epidermidis; test: In vitro minimum inhibitory concentration against Staphylococcus epidermis ATCC 12228; type: functional
Streptococcus pyogenes [3] = test: In vitro minimum inhibitory concentration against Streptococcus pyogenes C 203; type: functional
Staphylococcus aureus = test: In vitro minimum inhibitory concentration against Staphylococcus aureus Tour; type: functional
Enterococcus faecalis = test: In vitro minimum inhibitory concentration against Streptococcus faecalis ATCC 7080; type: functional
Gram-negative bacteria = test: Minimum inhibitory concentration of compound against Gram negative bacteria
Streptococcus pneumoniae = test: In vitro minimum inhibitory concentration against Streptococcus pneumoniae UC41; type: functional
[4] = test system: Ac2-L-Lys-D-Ala-D-Ala peptide; test: Association constant with Ac2-L-Lys-D-Ala-D-Ala
Summary of the method: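 UV difference spectroscopy at 24 ± 2 °C in 4-cm unthermostated cells. Antibiotic was at 30 μM in 10% MeOH in sodium phosphate buffer, pH 9, and titrated with Ac2-L-Lys-D-Ala-D-Ala. ΔA was monitored at 294 nm. Ka was taken from the slope of a Scatchard plot.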

Bacteria = test: Minimum inhibitory concentration of compound against Gram negative bacteria; type: functional
Proteus vulgaris = test: In vitro minimum inhibitory concentration against Proteus vulgaris X 19 ATCC 881; type: functional
Pseudomonas aeruginosa = test: In vitro minimum inhibitory concentration against Pseudomonas aeruginosa ATCC 10145; type: functional
Escherichia coli = test: In vitro minimum inhibitory concentration against Escherichia coli SKF 12140; type: functional
[5] = test system: Staphylococcus haemolyticus; test: In vitro minimum inhibitory concentration against Staphylococcus hemolyticus 602 cell line; type: functional; conditions: strain 602
Streptococcus pyogenes [6] = test: In vivo effective dose given perorally to mice infected with Streptococcus pyogenes C 203; type: functional; conditions: po; summary of the method: as §1

SMILES	ED50 (Streptococcus pyogenes [1]) [mg/kg]	MIC [2] [µg/mL]	MIC (Streptococcus pyogenes [3]) [µg/mL]	MIC (Staphylococcus aureus) [µg/mL]	MIC (Enterococcus faecalis) [µg/mL]	MIC (Gram-negative bacteria) [µg/mL]	MIC (Streptococcus pneumoniae) [µg/mL]	Ka [4] [M⁻¹]	MIC (Bacteria) [µg/mL]	MIC (Proteus vulgaris) [µg/mL]	MIC (Pseudomonas aeruginosa) [µg/mL]	MIC (Escherichia coli) [µg/mL]	MIC [5] [µg/mL]	ED50 (Streptococcus pyogenes [6]) [mg/kg]
CCN(CC)CCCNC(=O)[C@H]1NC(=O)[C@H]2NC(=O)[C@H](NC(=O)[C@@H]3NC(=O)[C@H]4NC(=O)[C@@H](Cc5ccc(c(Cl)c5)Oc5cc3cc(c5O)Oc3ccc(cc3Cl)[C@H]2O[C@@H]2O[C@@H](CO)[C@@H](O)[C@H](O)[C@@H]2NC(C)=O)NC(=O)[C@H](N)c2ccc(O)c(c2)Oc2cc(O)cc4c2)c2ccc(O)c(c2)-c2c(O[C@H]3O[C@H](CO)[C@@H](O)[C@@H](O)[C@@H]3O)cc(O)cc21	0.3	0.06 (≈ 0.0358 µM)	0.12 (≈ 0.0716 µM)	0.25 (≈ 0.149 µM)	0.5 (≈ 0.298 µM)	> 128	0.5 (≈ 0.298 µM)	–	–	–	–	–	–	–
CC(=O)N[C@@H]1[C@H](O[C@@H]2c3ccc(c(Cl)c3)Oc3cc4cc(c3O)Oc3ccc(cc3Cl)C[C@H]3NC(=O)[C@H](N)c5ccc(O)c(c5)Oc5cc(O)cc(c5)[C@H](NC3=O)C(=O)N[C@H]4C(=O)N[C@H]3C(=O)N[C@@H]2C(=O)N[C@H](C(=O)N2CCN(C)CC2)c2cc(O)cc(O[C@H]4O[C@H](CO)[C@@H](O)[C@@H](O)[C@@H]4O)c2-c2cc3ccc2O)O[C@@H](CO)[C@@H](O)[C@@H]1O	0.95	0.12 (≈ 0.0729 µM)	0.5 (≈ 0.304 µM)	0.25 (≈ 0.152 µM)	2 (≈ 1.21 µM)	–	1 (≈ 0.607 µM)	100000	> 128	–	–	–	–	–
CC(=O)N[C@@H]1[C@H](O[C@@H]2c3ccc(c(Cl)c3)Oc3cc4cc(c3O)Oc3ccc(cc3Cl)C[C@H]3NC(=O)[C@H](N)c5ccc(O)c(c5)Oc5cc(O)cc(c5)[C@H](NC3=O)C(=O)N[C@H]4C(=O)N[C@H]3C(=O)N[C@@H]2C(=O)N[C@H](C(=O)O)c2cc(O)cc(O[C@H]4O[C@H](CO)[C@@H](O)[C@@H](O)[C@@H]4O)c2-c2cc3ccc2O)O[C@@H](CO)[C@@H](O)[C@@H]1O	2.64	0.25 (≈ 0.16 µM)	0.12 (≈ 0.0767 µM)	0.25 (≈ 0.16 µM)	0.5 (≈ 0.32 µM)	–	0.5 (≈ 0.32 µM)	–	> 128	–	–	–	–	–
CC(=O)N[C@@H]1[C@H](O[C@@H]2c3ccc(c(Cl)c3)Oc3cc4cc(c3O)Oc3ccc(cc3Cl)C[C@H]3NC(=O)[C@H](N)c5ccc(O)c(c5)Oc5cc(O)cc(c5)[C@H](NC3=O)C(=O)N[C@H]4C(=O)N[C@H]3C(=O)N[C@@H]2C(=O)N[C@H](C(=O)NCCN2CCCC2)c2cc(O)cc(O[C@H]4O[C@H](CO)[C@@H](O)[C@@H](O)[C@@H]4O)c2-c2cc3ccc2O)O[C@@H](CO)[C@@H](O)[C@@H]1O	0.41	0.25 (≈ 0.151 µM)	0.12 (≈ 0.0723 µM)	0.25 (≈ 0.151 µM)	0.5 (≈ 0.301 µM)	> 128	0.5 (≈ 0.301 µM)	–	–	–	–	–	–	–
N[C@H]1C(=O)N[C@@H]2Cc3ccc(c(Cl)c3)Oc3cc4cc(c3O)Oc3ccc(cc3Cl)[C@@H](O)[C@@H]3NC(=O)[C@H](NC(=O)[C@@H]4NC(=O)[C@@H](NC2=O)c2cc(O)cc(c2)Oc2cc1ccc2O)c1ccc(O)c(c1)-c1c(O)cc(O)cc1[C@@H](C(=O)NC(CCC(=O)O)C(=O)O)NC3=O (stereo not given in full)	5	0.12 (≈ 0.0904 µM)	0.12 (≈ 0.0904 µM)	0.12 (≈ 0.0904 µM)	0.5 (≈ 0.376 µM)	–	0.12 (≈ 0.0904 µM)	82000	–	> 128	> 128	> 128	–	–
CC(=O)N[C@@H]1[C@H](O[C@@H]2c3ccc(c(Cl)c3)Oc3cc4cc(c3O)Oc3ccc(cc3Cl)C[C@H]3NC(=O)[C@H](N)c5ccc(O)c(c5)Oc5cc(O)cc(c5)[C@H](NC3=O)C(=O)N[C@H]4C(=O)N[C@H]3C(=O)N[C@@H]2C(=O)N[C@H](C(=O)N2CCSCC2)c2cc(O)cc(O[C@H]4O[C@H](CO)[C@@H](O)[C@@H](O)[C@@H]4O)c2-c2cc3ccc2O)O[C@@H](CO)[C@@H](O)[C@@H]1O	1.6	0.12 (≈ 0.0728 µM)	0.5 (≈ 0.303 µM)	0.5 (≈ 0.303 µM)	2 (≈ 1.21 µM)	–	0.5 (≈ 0.303 µM)	120000	> 128	–	–	–	–	–
NCCCNC(=O)[C@H]1NC(=O)[C@H]2NC(=O)[C@H](NC(=O)[C@@H]3NC(=O)[C@H]4NC(=O)[C@@H](Cc5ccc(c(Cl)c5)Oc5cc3cc(c5O)Oc3ccc(cc3Cl)[C@H]2O)NC(=O)[C@H](N)c2ccc(O)c(c2)Oc2cc(O)cc4c2)c2ccc(O)c(c2)-c2c(O)cc(O)cc21	1.25	0.06 (≈ 0.0478 µM)	0.06 (≈ 0.0478 µM)	0.12 (≈ 0.0956 µM)	0.12 (≈ 0.0956 µM)	–	0.12 (≈ 0.0956 µM)	26000	–	32 (≈ 25.5 µM)	32 (≈ 25.5 µM)	4 (≈ 3.19 µM)	0.12 (≈ 0.0956 µM)	–
CNCCCNC(=O)[C@H]1NC(=O)[C@H]2NC(=O)[C@H](NC(=O)[C@@H]3NC(=O)[C@H]4NC(=O)[C@@H](Cc5ccc(c(Cl)c5)Oc5cc3cc(c5O[C@@H]3O[C@@H](CO)[C@@H](O)[C@H](O)[C@@H]3NC(=O)CCCCCCC(C)C)Oc3ccc(cc3Cl)[C@H]2O[C@@H]2O[C@@H](CO)[C@@H](O)[C@H](O)[C@@H]2NC(C)=O)NC(=O)[C@H](N)c2ccc(O)c(c2)Oc2cc(O)cc4c2)c2ccc(O)c(c2)-c2c(O[C@H]3O[C@H](CO)[C@@H](O)[C@@H](O)[C@@H]3O)cc(O)cc21	0.14	0.06 (≈ 0.0308 µM)	0.06 (≈ 0.0308 µM)	0.12 (≈ 0.0615 µM)	0.12 (≈ 0.0615 µM)	–	0.12 (≈ 0.0615 µM)	66000	–	–	–	–	0.12 (≈ 0.0615 µM)	112
N[C@H]1C(=O)N[C@@H]2Cc3ccc(c(Cl)c3)Oc3cc4cc(c3O)Oc3ccc(cc3Cl)[C@@H](O)[C@@H]3NC(=O)[C@H](NC(=O)[C@@H]4NC(=O)[C@@H](NC2=O)c2cc(O)cc(c2)Oc2cc1ccc2O)c1ccc(O)c(c1)-c1c(O)cc(O)cc1[C@@H](C(=O)O)NC3=O [TEICOPLANIN AGLYCON]	0.95	0.016 (≈ 0.0133 µM)	0.12 (≈ 0.1 µM)	0.06 (≈ 0.05 µM)	0.12 (≈ 0.1 µM)	–	0.12 (≈ 0.1 µM)	30000	–	128 (≈ 107 µM)	> 128	64 (≈ 53.4 µM)	0.25 (≈ 0.209 µM)	–
CN(C)CCCNC(=O)[C@H]1NC(=O)[C@H]2NC(=O)[C@H](NC(=O)[C@@H]3NC(=O)[C@H]4NC(=O)[C@@H](Cc5ccc(c(Cl)c5)Oc5cc3cc(c5O)Oc3ccc(cc3Cl)[C@H]2O)NC(=O)[C@H](N)c2ccc(O)c(c2)Oc2cc(O)cc4c2)c2ccc(O)c(c2)-c2c(O)cc(O)cc21	0.31	0.016 (≈ 0.0125 µM)	0.06 (≈ 0.0468 µM)	0.06 (≈ 0.0468 µM)	0.12 (≈ 0.0935 µM)	–	0.12 (≈ 0.0935 µM)	55000	–	16 (≈ 12.5 µM)	32 (≈ 24.9 µM)	8 (≈ 6.23 µM)	–	–
CCCCN(CCCC)CCCNC(=O)[C@H]1NC(=O)[C@H]2NC(=O)[C@H](NC(=O)[C@@H]3NC(=O)[C@H]4NC(=O)[C@@H](Cc5ccc(c(Cl)c5)Oc5cc3cc(c5O)Oc3ccc(cc3Cl)[C@H]2O[C@@H]2O[C@@H](CO)[C@@H](O)[C@H](O)[C@@H]2NC(C)=O)NC(=O)[C@H](N)c2ccc(O)c(c2)Oc2cc(O)cc4c2)c2ccc(O)c(c2)-c2c(O[C@H]3O[C@H](CO)[C@@H](O)[C@@H](O)[C@@H]3O)cc(O)cc21	0.18	0.06 (≈ 0.0346 µM)	0.12 (≈ 0.0693 µM)	1 (≈ 0.577 µM)	0.5 (≈ 0.289 µM)	> 128	0.5 (≈ 0.289 µM)	–	–	–	–	–	–	–
CC(=O)N[C@@H]1[C@H](O[C@@H]2c3ccc(c(Cl)c3)Oc3cc4cc(c3O)Oc3ccc(cc3Cl)C[C@H]3NC(=O)[C@H](N)c5ccc(O)c(c5)Oc5cc(O)cc(c5)[C@H](NC3=O)C(=O)N[C@H]4C(=O)N[C@H]3C(=O)N[C@@H]2C(=O)N[C@H](C(=O)NCCN2CCOCC2)c2cc(O)cc(O[C@H]4O[C@H](CO)[C@@H](O)[C@@H](O)[C@@H]4O)c2-c2cc3ccc2O)O[C@@H](CO)[C@@H](O)[C@@H]1O	1.6	0.06 (≈ 0.0358 µM)	0.12 (≈ 0.0716 µM)	0.25 (≈ 0.149 µM)	1 (≈ 0.596 µM)	> 128	0.5 (≈ 0.298 µM)	–	–	–	–	–	–	–
CC(=O)N[C@@H]1[C@H](O[C@@H]2c3ccc(c(Cl)c3)Oc3cc4cc(c3O)Oc3ccc(cc3Cl)C[C@H]3NC(=O)[C@H](N)c5ccc(O)c(c5)Oc5cc(O)cc(c5)[C@H](NC3=O)C(=O)N[C@H]4C(=O)N[C@H]3C(=O)N[C@@H]2C(=O)N[C@H](C(=O)NCCCN(C)C)c2cc(O)cc(O[C@H]4O[C@H](CO)[C@@H](O)[C@@H](O)[C@@H]4O)c2-c2cc3ccc2O)O[C@@H](CO)[C@@H](O)[C@@H]1O	0.81	0.12 (≈ 0.0728 µM)	0.12 (≈ 0.0728 µM)	0.5 (≈ 0.303 µM)	1 (≈ 0.607 µM)	> 128	0.5 (≈ 0.303 µM)	–	–	–	–	–	–	–
CN(C)CCCCCCCNC(=O)[C@H]1NC(=O)[C@H]2NC(=O)[C@H](NC(=O)[C@@H]3NC(=O)[C@H]4NC(=O)[C@@H](Cc5ccc(c(Cl)c5)Oc5cc3cc(c5O)Oc3ccc(cc3Cl)[C@H]2O)NC(=O)[C@H](N)c2ccc(O)c(c2)Oc2cc(O)cc4c2)c2ccc(O)c(c2)-c2c(O)cc(O)cc21	0.95	0.06 (≈ 0.0448 µM)	0.06 (≈ 0.0448 µM)	0.06 (≈ 0.0448 µM)	0.12 (≈ 0.0896 µM)	–	0.12 (≈ 0.0896 µM)	50000	–	128 (≈ 95.6 µM)	128 (≈ 95.6 µM)	16 (≈ 11.9 µM)	0.12 (≈ 0.0896 µM)	–
